{
  "source": "paper PMC2095803",
  "about": "(Nucleic Acids Research, 2007)",
  "key": {"[1]": {"experiment": "UV deprotection studies of 5′-O-TBS derivatives", "type": "physicochemical", "settings": "for DT1/2 (deprotection half-life time) at 302 nm / DT1/2 (deprotection half-life time) at 365 nm: 1 mM in methanol, 0.5 mW transilluminator, triplicate", "in_short": "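The test compound, in methanol at 1 mM in a scintillation vial, was irradiated with a 0.5 mW transilluminator at 302 or 365 nm. Aliquots taken at time intervals went to reverse-phase HPLC to follow loss of starting material and appearance of the deprotected product (loss of the 2-nitrobenzyl group). DT1/2 is the time at 50% deprotection, read from kinetic plots. Each compound was run in triplicate.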"}, "Bst DNA polymerase [2]": {"target": "T1, Bst DNA polymerase (Geobacillus stearothermophilus, UniProt P52026)", "T1 sequence (P52026 289-876 limits assumed)": "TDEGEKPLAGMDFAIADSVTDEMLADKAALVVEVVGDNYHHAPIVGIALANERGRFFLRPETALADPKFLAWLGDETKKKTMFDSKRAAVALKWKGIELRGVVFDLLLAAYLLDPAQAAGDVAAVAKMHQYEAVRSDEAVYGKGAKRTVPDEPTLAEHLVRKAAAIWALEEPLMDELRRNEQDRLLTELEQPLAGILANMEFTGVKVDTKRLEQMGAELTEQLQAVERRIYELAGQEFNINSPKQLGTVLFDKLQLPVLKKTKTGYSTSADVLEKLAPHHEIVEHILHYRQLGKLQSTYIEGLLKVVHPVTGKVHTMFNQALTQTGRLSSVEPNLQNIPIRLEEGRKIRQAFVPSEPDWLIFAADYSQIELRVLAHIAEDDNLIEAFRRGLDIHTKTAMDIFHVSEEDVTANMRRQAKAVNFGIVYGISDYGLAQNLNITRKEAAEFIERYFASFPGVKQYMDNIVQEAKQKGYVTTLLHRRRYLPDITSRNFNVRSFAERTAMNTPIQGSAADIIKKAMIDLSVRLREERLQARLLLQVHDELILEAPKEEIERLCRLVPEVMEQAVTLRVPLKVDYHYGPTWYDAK", "experiment": "Oligonucleotide template assay", "type": "biochemical, Bacillus stearothermophilus", "settings": "for Incorporation: Bst, five-base poly-thymidine template, high concentrations (100 μM)"}, "[3]": {"target": "T2, Vent(exo−) DNA polymerase (Thermococcus litoralis, UniProt P30317, D141A/E143A)", "T2 sequence (P30317 with tags, fused parts or gaps D141A/E143A)": "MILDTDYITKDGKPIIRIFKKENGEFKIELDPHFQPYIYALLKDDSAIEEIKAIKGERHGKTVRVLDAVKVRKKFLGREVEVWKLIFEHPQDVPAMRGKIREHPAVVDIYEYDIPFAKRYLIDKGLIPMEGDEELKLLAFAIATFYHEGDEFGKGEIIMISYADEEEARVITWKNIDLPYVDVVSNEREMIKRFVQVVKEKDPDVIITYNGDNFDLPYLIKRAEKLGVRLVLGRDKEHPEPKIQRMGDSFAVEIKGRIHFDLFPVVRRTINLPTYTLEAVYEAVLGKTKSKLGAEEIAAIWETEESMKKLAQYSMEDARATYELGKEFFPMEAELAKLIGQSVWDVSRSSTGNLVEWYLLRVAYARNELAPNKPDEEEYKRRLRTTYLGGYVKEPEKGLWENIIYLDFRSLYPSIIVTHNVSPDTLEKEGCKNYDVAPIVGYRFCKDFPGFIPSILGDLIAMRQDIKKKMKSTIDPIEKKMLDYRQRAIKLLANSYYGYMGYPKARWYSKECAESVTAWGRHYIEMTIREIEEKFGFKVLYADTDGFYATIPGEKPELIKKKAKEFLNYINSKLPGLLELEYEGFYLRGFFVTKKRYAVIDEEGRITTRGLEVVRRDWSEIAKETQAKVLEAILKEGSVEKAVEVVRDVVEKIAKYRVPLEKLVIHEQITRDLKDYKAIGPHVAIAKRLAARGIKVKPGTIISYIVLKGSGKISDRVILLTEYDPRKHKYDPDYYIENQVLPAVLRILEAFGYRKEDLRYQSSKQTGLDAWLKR", "settings": "screening with eight different DNA polymerases; cited from earlier work"}, "Bst DNA polymerase [4]": {"target": "T1, Bst DNA polymerase", "experiment": "PEP", "type": "biochemical, Bacillus stearothermophilus"}, "[5]": {"target": "T3, DeepVent(exo−) DNA polymerase (Pyrococcus sp. GB-D, UniProt Q51334, D141A/E143A)", "T3 sequence (Q51334 with tags, fused parts or gaps D141A/E143A)": "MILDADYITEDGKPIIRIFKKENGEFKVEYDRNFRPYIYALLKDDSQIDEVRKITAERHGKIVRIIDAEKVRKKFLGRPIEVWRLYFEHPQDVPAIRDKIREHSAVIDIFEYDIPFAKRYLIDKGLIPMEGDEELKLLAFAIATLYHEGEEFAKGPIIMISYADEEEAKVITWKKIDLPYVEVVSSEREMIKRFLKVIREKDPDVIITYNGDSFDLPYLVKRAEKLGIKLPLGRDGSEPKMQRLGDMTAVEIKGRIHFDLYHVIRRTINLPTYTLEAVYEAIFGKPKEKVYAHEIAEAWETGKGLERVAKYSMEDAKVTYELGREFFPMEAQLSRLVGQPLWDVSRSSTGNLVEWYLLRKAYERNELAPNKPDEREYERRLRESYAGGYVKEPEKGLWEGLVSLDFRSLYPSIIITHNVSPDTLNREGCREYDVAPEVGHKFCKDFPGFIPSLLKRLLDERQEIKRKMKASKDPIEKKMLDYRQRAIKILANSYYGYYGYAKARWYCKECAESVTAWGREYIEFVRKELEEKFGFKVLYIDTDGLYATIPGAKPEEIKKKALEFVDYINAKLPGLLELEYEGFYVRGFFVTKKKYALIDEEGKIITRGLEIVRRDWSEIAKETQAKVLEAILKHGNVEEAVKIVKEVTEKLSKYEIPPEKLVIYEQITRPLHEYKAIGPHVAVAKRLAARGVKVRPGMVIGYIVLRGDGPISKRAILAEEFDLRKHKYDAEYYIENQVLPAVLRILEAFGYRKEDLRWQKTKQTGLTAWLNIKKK", "experiment": "PEP", "type": "biochemical, Pyrococcus species GB-D"}, "[6]": {"target": "T2, Vent(exo−) DNA polymerase", "experiment": "PEP", "type": "biochemical"}},
  "data": [
    {"smiles": "CC(C)(C)[Si](C)(C)OC[C@H]1O[C@@H](n2cnc3c(N(Cc4ccccc4[N+](=O)[O-])Cc4ccccc4[N+](=O)[O-])ncnc32)C[C@@H]1O", "note": "[IIb, N^6, N^6-Bis-(2-nitrobenzyl)-5’-O-tert-butyldimethylsilyl-2’deoxyadenosine]", "values": [
      {"measurement": "Deprotection rate relative to compound Ib", "setting": "[1]; faster than Ib at both deprotection wavelengths (302 and 365 nm)", "value": "approximately 3 fold"}
    ]},
    {"smiles": "O=[N+]([O-])c1ccccc1CN(Cc1ccccc1[N+](=O)[O-])c1ncnc2c1ncn2[C@H]1C[C@H](O)[C@@H](COP(=O)(O)OP(=O)(O)OP(=O)(O)O)O1", "note": "[IIc, N^6, N^6-Bis-(2-nitrobenzyl)-2’-deoxyadenosine-5’-triphosphate]", "values": [
      {"measurement": "Activity by DNA polymerase incorporation assays", "setting": "Bst DNA polymerase [2]", "value": "inactive"},
      {"measurement": "Incorporation", "setting": "Bst DNA polymerase [2]", "value": "did not show significant incorporation"}
    ]},
    {"smiles": "Nc1ncnc2c1ncn2[C@H]1C[C@H](OCc2ccccc2[N+](=O)[O-])[C@@H](COP(=O)(O)OP(=O)(O)OP(=O)(O)O)O1", "note": "[Ic, 3’-O-(2-Nitrobenzyl)-2’-deoxyadenosine-5’-triphosphate]", "values": [
      {"measurement": "Activity by DNA polymerase incorporation assays", "setting": "Bst DNA polymerase [2]", "value": "inactive"},
      {"measurement": "Incorporation", "setting": "Bst DNA polymerase [2]", "value": "did not show significant incorporation"}
    ]},
    {"smiles": "CC(C)(C)[Si](C)(C)OC[C@H]1O[C@@H](n2cnc3c(N)ncnc32)C[C@@H]1OCc1ccccc1[N+](=O)[O-]", "note": "[Compound Ib, 5’-O-tert-Butyldimethylsilyl-3’-O-(2-nitrobenzyl)-2’-deoxyadenosine]", "values": [
      {"measurement": "DT1/2 (deprotection half-life time) at 302 nm", "setting": "[1]", "value": 1, "unit": "min"},
      {"measurement": "DT1/2 (deprotection half-life time) at 365 nm", "setting": "[1]", "value": 2.53, "unit": "min"}
    ]},
    {"smiles": "CC(C)(C)[Si](C)(C)OC[C@H]1O[C@@H](n2cnc3c(NCc4ccccc4[N+](=O)[O-])ncnc32)C[C@@H]1O", "note": "[IIIb, N^6-(2-Nitrobenzyl)-5’-O-tert-butyldimethylsilyl-2’-deoxyadenosine]", "values": [
      {"measurement": "DT1/2 (deprotection half-life time) at 302 nm", "setting": "[1]", "value": 0.767, "unit": "min"},
      {"measurement": "DT1/2 (deprotection half-life time) at 365 nm", "setting": "[1]", "value": 2.4, "unit": "min"}
    ]},
    {"smiles": "C=CCO[C@H]1C[C@H](n2cnc3c(N)ncnc32)O[C@@H]1COP(=O)(O)OP(=O)(O)OP(=O)(O)O", "note": "[3′-O-allyl-dATP]", "values": [
      {"measurement": "Activity as polymerase substrate", "setting": "[3]", "value": "limited activity at high micromolar concentrations"}
    ]},
    {"smiles": "Nc1ncnc2c1ncn2[C@H]1C[C@H](O)[C@@H](COP(=O)(O)OP(=O)(O)OP(=O)(O)O)O1", "note": "[dATP, 2′-Deoxyadenosine triphosphate]", "values": [
      {"measurement": "IC50", "setting": "Bst DNA polymerase [4]", "value": "1.2 ± 0.1", "unit": "nM"},
      {"measurement": "IC50", "setting": "[5]", "value": "2.8 ± 0.2", "unit": "nM"},
      {"measurement": "IC50", "setting": "[6]", "value": "1.6 ± 0.2", "unit": "nM"}
    ]}
  ]
}
